The source of these data is ChEMBL document CHEMBL1145176, “Somatostatin receptor 1 selective analogues: 2. N(alpha)-Methylated scan” (J Med Chem, 2005).

Assay [1] addresses Somatostatin receptor type 3 (Homo sapiens, UniProt P32745). The assay can be described thus: Inhibition of [Leu8,D-Trp22,125I-Tyr25]SRIF-28 binding to human somatostatin receptor type 3.
Assay [2] has as its target Somatostatin receptor type 2 (Homo sapiens, UniProt P30874). The assay can be described thus: Inhibition of [Leu8,D-Trp22,125I-Tyr25]SRIF-28 binding to human somatostatin receptor type 2.
Assay [3] concerns the target Somatostatin receptor type 5 (Homo sapiens, UniProt P35346). The assay can be described thus: Inhibition of [Leu8,D-Trp22,125I-Tyr25]SRIF-28 binding to human somatostatin receptor type 5.
Assay [4] has as its target Somatostatin receptor type 1 (Homo sapiens, UniProt P30872). The assay can be described thus: Inhibition of [Leu8,D-Trp22,125I-Tyr25]SRIF-28 binding to human somatostatin receptor type 1.
Assay [5] addresses Somatostatin receptor type 4 (Homo sapiens, UniProt P31391). The assay can be described thus: Inhibition of [Leu8,D-Trp22,125I-Tyr25]SRIF-28 binding to human somatostatin receptor type 4.
A further assay deals with CHO-K1. As to the kind of experiment: Inhibition of forskolin-stimulated cAMP accumulation in CCL39 cells. Type of assay: functional, Cricetulus griseus. Put shortly: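 CCL39 cells stably expressing human sst1 were seeded at 2 × 10^4 cells/well on poly-D-lysine plates and grown 24 h. Cells were preincubated 30 min at 37 °C with 0.5 mM IBMX, then exposed 30 min at 37 °C to IBMX ± 7.5 µM forskolin plus graded compound concentrations. Lysate cAMP was read by scintillation proximity assay and expressed as % forskolin-stimulated level. EC50 came from three independent experiments in triplicate, with SRIF-28 as positive control.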

Values joined by “and” are separate entries in the source; they are usually repeats but may differ in a detail not shown here. Identical values can stand only once.

Chain of Somatostatin receptor type 5 (P35346 whole entry): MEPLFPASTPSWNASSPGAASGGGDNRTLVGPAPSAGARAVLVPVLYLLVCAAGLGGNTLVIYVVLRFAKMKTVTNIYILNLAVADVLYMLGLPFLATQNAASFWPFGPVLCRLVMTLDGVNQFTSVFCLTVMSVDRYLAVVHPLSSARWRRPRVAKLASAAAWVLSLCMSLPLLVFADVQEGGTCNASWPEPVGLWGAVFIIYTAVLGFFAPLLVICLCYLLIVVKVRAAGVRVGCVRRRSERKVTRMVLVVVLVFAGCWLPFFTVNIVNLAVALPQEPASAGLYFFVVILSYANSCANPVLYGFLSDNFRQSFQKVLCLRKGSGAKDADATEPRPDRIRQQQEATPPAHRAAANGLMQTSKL
Chain of Somatostatin receptor type 1 (P30872 whole entry): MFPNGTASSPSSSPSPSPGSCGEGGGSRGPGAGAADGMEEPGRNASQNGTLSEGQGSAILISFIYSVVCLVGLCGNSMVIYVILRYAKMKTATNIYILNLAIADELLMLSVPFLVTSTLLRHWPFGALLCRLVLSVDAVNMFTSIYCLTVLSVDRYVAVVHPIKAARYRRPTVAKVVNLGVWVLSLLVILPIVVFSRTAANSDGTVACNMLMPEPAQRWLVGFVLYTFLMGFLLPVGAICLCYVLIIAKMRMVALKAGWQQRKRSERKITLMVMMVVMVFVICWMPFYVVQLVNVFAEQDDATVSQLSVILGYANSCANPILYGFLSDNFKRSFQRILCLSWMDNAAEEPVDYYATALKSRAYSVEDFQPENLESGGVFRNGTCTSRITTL
Chain of Somatostatin receptor type 2 (P30874 whole entry): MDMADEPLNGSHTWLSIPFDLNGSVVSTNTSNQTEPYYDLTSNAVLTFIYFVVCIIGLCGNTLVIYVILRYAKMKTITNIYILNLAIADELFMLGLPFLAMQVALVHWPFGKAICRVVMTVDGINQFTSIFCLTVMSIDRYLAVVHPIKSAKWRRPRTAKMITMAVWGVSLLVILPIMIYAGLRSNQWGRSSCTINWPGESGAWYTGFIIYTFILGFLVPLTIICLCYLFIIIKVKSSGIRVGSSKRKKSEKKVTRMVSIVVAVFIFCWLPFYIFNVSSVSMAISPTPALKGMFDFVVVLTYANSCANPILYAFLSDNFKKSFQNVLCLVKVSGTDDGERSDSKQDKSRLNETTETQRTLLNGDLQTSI
Chain of Somatostatin receptor type 4 (P31391 whole entry): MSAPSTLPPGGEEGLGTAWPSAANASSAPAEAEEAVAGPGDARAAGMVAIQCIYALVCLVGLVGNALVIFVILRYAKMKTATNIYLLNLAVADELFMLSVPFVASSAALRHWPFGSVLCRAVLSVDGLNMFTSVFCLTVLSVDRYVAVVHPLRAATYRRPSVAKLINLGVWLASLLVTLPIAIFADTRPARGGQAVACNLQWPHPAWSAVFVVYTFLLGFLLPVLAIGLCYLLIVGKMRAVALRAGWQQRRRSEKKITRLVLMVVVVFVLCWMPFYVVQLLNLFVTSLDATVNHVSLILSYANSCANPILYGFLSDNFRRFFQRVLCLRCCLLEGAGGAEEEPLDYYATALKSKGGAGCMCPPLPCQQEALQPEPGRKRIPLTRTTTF
Chain of Somatostatin receptor type 3 (P32745 whole entry): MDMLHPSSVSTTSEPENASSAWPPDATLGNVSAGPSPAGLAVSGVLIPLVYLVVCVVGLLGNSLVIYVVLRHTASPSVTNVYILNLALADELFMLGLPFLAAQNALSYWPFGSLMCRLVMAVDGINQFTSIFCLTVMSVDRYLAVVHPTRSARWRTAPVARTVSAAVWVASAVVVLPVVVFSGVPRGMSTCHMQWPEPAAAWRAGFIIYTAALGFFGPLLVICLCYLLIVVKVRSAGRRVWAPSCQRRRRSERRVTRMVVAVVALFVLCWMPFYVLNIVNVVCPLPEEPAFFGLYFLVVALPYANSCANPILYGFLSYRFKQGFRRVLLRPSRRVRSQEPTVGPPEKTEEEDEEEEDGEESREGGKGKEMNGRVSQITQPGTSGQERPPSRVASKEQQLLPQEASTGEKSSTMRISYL

In the case of `CC(C)NCc1ccc(C[C@@H]2NC(=O)[C@@H](Cc3ccc4ccccc4c3)NC(=O)[C@H](Cc3ccccc3)NC(=O)[C@H](Cc3ccccc3)NC(=O)[C@H](CCCCN)NC(=O)[C@@H](N)CSSC[C@@H](C(=O)O)NC(=O)[C@H](CO)N(C)C(=O)[C@H]([C@@H](C)O)NC(=O)[C@H](Cc3ccccc3)NC(=O)[C@H]([C@@H](C)O)NC2=O)cc1`, the IC50 in assay [1] was over 1000 nM; in assay [2], over 1000 nM; in assay [3] it was over 1000 nM; in assay [4], 71 nM; in assay [5], over 1000 nM.

Take `CN[C@H]1CSSC[C@@H](C(=O)O)NC(=O)[C@H](CO)NC(=O)[C@H]([C@@H](C)O)NC(=O)[C@H](Cc2ccccc2)NC(=O)[C@H]([C@@H](C)O)NC(=O)[C@H](Cc2ccc(CNC(C)C)cc2)NC(=O)[C@@H](Cc2ccc3ccccc3c2)NC(=O)[C@H](Cc2ccccc2)NC(=O)[C@H](Cc2ccccc2)NC(=O)[C@H](CCCCN)NC1=O`: the IC50 is over 1000 nM in assay [1]; over 1000 nM in assay [2]; over 1000 nM in assay [3]; 113 nM in assay [4]; over 1000 nM in assay [5].

With `C[C@@H](O)[C@@H]1NC(=O)[C@H](Cc2ccc(O)cc2)NC(=O)[C@H]([C@@H](C)O)NC(=O)[C@H](CCCCN)NC(=O)[C@@H](Cc2c[nH]c3ccccc23)NC(=O)[C@H](Cc2ccccc2)NC(=O)[C@H](Cc2ccccc2)NC(=O)[C@H](CCCCN)NC(=O)[C@@H](N)CSSC[C@@H](C(=O)O)NC(=O)[C@H](CO)NC1=O`, the half-inhibitory concentration (IC50) was found to be 8 nM in assay [1]; 16 nM in assay [2]; 4.8 nM in assay [3]; 10 nM in assay [4]; 0.5 nM in assay [5].

For `CC(C)NCc1ccc(C[C@@H]2NC(=O)[C@H](N(C)C(=O)c3ccc4ccccc4c3)NC(=O)[C@H](Cc3ccccc3)NC(=O)[C@H](Cc3ccccc3)NC(=O)[C@H](CCCCN)NC(=O)[C@@H](N)CSSC[C@@H](C(=O)O)NC(=O)[C@H](CO)NC(=O)[C@H]([C@@H](C)O)NC(=O)[C@H](Cc3ccc(O)cc3)NC(=O)[C@H]([C@@H](C)O)NC2=O)cc1`, the IC50 is over 1000 nM in assay [1]; over 1000 nM in assay [2]; over 1000 nM in assay [3]; 3.3 nM in assay [4]; 562 nM in assay [5].

Consider `CC(C)NCc1ccc(C[C@@H]2NC(=O)[C@@H](Cc3c[nH]c4ccccc34)NC(=O)[C@H](Cc3ccccc3)NC(=O)[C@H](Cc3ccccc3)NC(=O)[C@H](CCCCN)NC(=O)[C@@H](N)CSSC[C@@H](C(=O)O)N(C)C(=O)[C@H](CO)NC(=O)[C@H]([C@@H](C)O)NC(=O)[C@H](Cc3ccccc3)NC(=O)[C@H]([C@@H](C)O)NC2=O)cc1`, for which the IC50 in assay [1] is over 1000 nM; in assay [2] it was over 1000 nM; in assay [3] it was over 1000 nM; in assay [4], 151 nM; in assay [5], over 1000 nM.

Take `CSCC[C@H](NC(=O)[C@H](C)NC(=O)[C@@H]1CCCN1C(=O)[C@H](CC(N)=O)NC(=O)[C@H](CO)NC(=O)[C@H](CC(N)=O)NC(=O)[C@H](C)NC(=O)[C@@H](N)CO)C(=O)N[C@@H](C)C(=O)N1CCC[C@H]1C(=O)N[C@@H](CCCNC(=N)N)C(=O)N[C@@H](CCC(=O)O)C(=O)N[C@@H](CCCNC(=N)N)C(=O)N[C@@H](CCCCN)C(=O)N[C@@H](C)C(=O)NCC(=O)N[C@H]1CSSC[C@@H](C(=O)O)NC(=O)[C@H](CO)NC(=O)[C@H]([C@@H](C)O)NC(=O)[C@H](Cc2ccccc2)NC(=O)[C@H]([C@@H](C)O)NC(=O)[C@H](CCCCN)NC(=O)[C@H](Cc2c[nH]c3ccccc23)NC(=O)[C@H](Cc2ccccc2)NC(=O)[C@H](Cc2ccccc2)NC(=O)[C@H](CC(N)=O)NC(=O)[C@H](CCCCN)NC1=O`: the Inhibition in the assay on CHO-K1 was >81% and >49%.

With `CC(C)NCc1ccc(C[C@@H]2NC(=O)[C@@H](Cc3c[nH]c4ccccc34)NC(=O)[C@H](Cc3ccccc3)NC(=O)[C@H](Cc3ccccc3)NC(=O)[C@H](CCCCN)NC(=O)[C@@H](N)CSSC[C@@H](C(=O)N[C@@H](CCCCN)C(=O)O)N(C)C(=O)[C@H](CO)NC(=O)[C@H]([C@@H](C)O)NC(=O)[C@H](Cc3ccccc3)NC(=O)[C@H]([C@@H](C)O)NC2=O)cc1`, the IC50 in assay [1] is over 1000 nM; in assay [2] it was over 1000 nM; in assay [3], over 1000 nM; in assay [4], 35 nM; in assay [5], over 1000 nM.

As to `CC(C)NCc1ccc(C[C@@H]2NC(=O)[C@@H](Cc3ccc4ccccc4c3)NC(=O)[C@H](Cc3ccccc3)N(C)C(=O)[C@H](Cc3ccccc3)NC(=O)[C@H](CCCCN)NC(=O)[C@@H](N)CSSC[C@@H](C(=O)O)NC(=O)[C@H](CO)NC(=O)[C@H]([C@@H](C)O)NC(=O)[C@H](Cc3ccccc3)NC(=O)[C@H]([C@@H](C)O)NC2=O)cc1`, the IC50 in assay [1], in assay [2], in assay [3], in assay [4] and in assay [5] was over 1000 nM in each case.

As to `CC(C)NCc1ccc(C[C@@H]2NC(=O)[C@@H](Cc3ccc4ccccc4c3)NC(=O)[C@H](Cc3ccccc3)NC(=O)[C@H](Cc3ccccc3)NC(=O)[C@H](CCCCN)NC(=O)[C@@H](N)CSSC[C@@H](C(=O)O)NC(=O)[C@H](CO)NC(=O)[C@H]([C@@H](C)O)NC(=O)[C@H](Cc3ccccc3)N(C)C(=O)[C@H]([C@@H](C)O)NC2=O)cc1`, the IC50 in assay [1] is over 1000 nM; in assay [2], over 1000 nM; in assay [3], over 1000 nM; in assay [4], 583 nM; in assay [5], over 1000 nM.

`CC(C)NCc1ccc(C[C@@H]2NC(=O)[C@@H](Cc3ccc4ccccc4c3)NC(=O)[C@H](Cc3ccccc3)NC(=O)[C@H](Cc3ccccc3)NC(=O)[C@H](CCCCN)N(C)C(=O)[C@@H](N)CSSC[C@@H](C(=O)O)NC(=O)[C@H](CO)NC(=O)[C@H]([C@@H](C)O)NC(=O)[C@H](Cc3ccccc3)NC(=O)[C@H]([C@@H](C)O)NC2=O)cc1`: the IC50 in assay [1] is over 1000 nM; in assay [2] it was over 1000 nM; in assay [3], over 1000 nM; in assay [4] it was 535 nM; in assay [5], over 1000 nM.

`CC(C)NCc1ccc(C[C@@H]2NC(=O)[C@@H](Cc3c[nH]c4ccccc34)NC(=O)[C@H](Cc3ccccc3)NC(=O)[C@H](Cc3ccccc3)NC(=O)[C@H](CCCCN)NC(=O)[C@@H](N)CSSC[C@@H](C(=O)N[C@@H](CCCCN)C(=O)N[C@@H](CCCCN)C(=O)O)NC(=O)[C@H](CO)N(C)C(=O)[C@H]([C@@H](C)O)NC(=O)[C@H](Cc3ccccc3)NC(=O)[C@H]([C@@H](C)O)NC2=O)cc1`: the IC50 in assay [1] is over 1000 nM; in assay [2], over 1000 nM; in assay [3], 682 nM; in assay [4], 53 nM; in assay [5] it was over 1000 nM.

Take `CC(C)NCc1ccc(C[C@@H]2NC(=O)[C@@H](Cc3ccc4ccccc4c3)NC(=O)[C@H](Cc3ccccc3)NC(=O)[C@H](Cc3ccccc3)NC(=O)[C@H](CCCCN)NC(=O)[C@@H](N)CSSC[C@@H](C(=O)N[C@@H](CCCCN)C(=O)N[C@@H](CCCCN)C(=O)N[C@@H](CCCCN)C(=O)O)N(C)C(=O)[C@H](CO)NC(=O)[C@H]([C@@H](C)O)NC(=O)[C@H](Cc3ccccc3)NC(=O)[C@H]([C@@H](C)O)NC2=O)cc1`: the IC50 in assay [1] is 620 nM; in assay [2] it was over 1000 nM; in assay [3], over 1000 nM; in assay [4], 144 nM; in assay [5], over 1000 nM.

On to `CC(C)NCc1ccc(C[C@@H]2NC(=O)[C@H](N(C)C(=O)c3ccc4ccccc4c3)NC(=O)[C@H](Cc3ccccc3)NC(=O)[C@H](Cc3ccccc3)NC(=O)[C@H](CCCCN)NC(=O)[C@@H](N)CSSC[C@@H](C(=O)O)NC(=O)[C@H](CO)NC(=O)[C@H]([C@@H](C)O)NC(=O)[C@H](Cc3ccc(O)c(I)c3)NC(=O)[C@H]([C@@H](C)O)NC2=O)cc1`, for which the IC50 in assay [1] is 536 nM; in assay [2], over 1000 nM; in assay [3] it was over 1000 nM; in assay [4], 6.7 nM; in assay [5], 435 nM.

Turning to `CC(C)NCc1ccc(C[C@@H]2NC(=O)[C@@H](Cc3c[nH]c4ccccc34)NC(=O)[C@H](Cc3ccccc3)NC(=O)[C@H](Cc3ccccc3)NC(=O)[C@H](CCCCN)NC(=O)[C@@H](N)CSSC[C@@H](C(=O)O)NC(=O)[C@H](CO)NC(=O)[C@H]([C@@H](C)O)N(C)C(=O)[C@H](Cc3ccccc3)NC(=O)[C@H]([C@@H](C)O)NC2=O)cc1`, the IC50 in assay [1] is over 1000 nM; in assay [2] it was over 1000 nM; in assay [3] it was over 1000 nM; in assay [4], 75 nM; in assay [5], over 1000 nM.

As for `CC(C)NCc1ccc(C[C@@H]2NC(=O)[C@@H](Cc3ccc4ccccc4c3)NC(=O)[C@H](Cc3ccccc3)NC(=O)[C@H](Cc3ccccc3)NC(=O)[C@H](CCCCN)NC(=O)[C@@H](N)CSSC[C@@H](C(=O)O)NC(=O)[C@H](CO)NC(=O)[C@H]([C@@H](C)O)N(C)C(=O)[C@H](Cc3ccccc3)NC(=O)[C@H]([C@@H](C)O)NC2=O)cc1`, the IC50 in assay [1] is over 1000 nM; in assay [2], over 1000 nM; in assay [3], over 1000 nM; in assay [4], 176 nM; in assay [5] it was 417 nM.

Turning to `CC(C)NCc1ccc(C[C@@H]2NC(=O)[C@@H](Cc3ccc4ccccc4c3)NC(=O)[C@H](Cc3ccccc3)NC(=O)[C@H](Cc3ccccc3)N(C)C(=O)[C@H](CCCCN)NC(=O)[C@@H](N)CSSC[C@@H](C(=O)O)NC(=O)[C@H](CO)NC(=O)[C@H]([C@@H](C)O)NC(=O)[C@H](Cc3ccccc3)NC(=O)[C@H]([C@@H](C)O)NC2=O)cc1`, the IC50 in assay [1], in assay [2], in assay [3], in assay [4] and in assay [5] was over 1000 nM each time.
